Shown is part of a subset that was picked to be rich in hits.
Insulin prom act: activators of insulin promoter-driven GFP, primary screen, imaging, TRM-6 cells, eGFP reporter, cell count | AID 1296, 2008 | 130,000 tested, 0.81% active | plate-scaled: unstimulated 0, stimulated control 100 | activation, % at 2 µM;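 active = activation at 2 µM above a set limit, confirmed on inspection of the cell images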;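 also: share of cells whose green reporter signal exceeds an intensity cutoff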
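System – human fetal islet-derived TRM-6 cells with tamoxifen-inducible insulin promoter–eGFP reporter · Amount – 1,000 cells per well · Schedule – overnight tamoxifen, then two-day compound incubation at 37 °C · Detection – high-content imaging of fixed cells with Hoechst nuclear stain · Read-out – percent cells above green-intensity threshold, converted to percent activation versus plate controls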
An asterisk follows results filed as active.

SMILES | Insulin prom act
S=C1NCCOCCNC(=S)NCCOCCOCCOCCN1 | 6.5
CCn1c(CN2CCN(c3cccc(C)c3C)CC2)n[nH]c1=S | 0.0
COc1ccc(CNC(=O)CN2C(=O)NC3(CCCCCC3)C2=O)cc1OC | 244.4*
C=CCc1cc(/C=N/NC(=O)CSc2nnc(CCCc3ccc(OC)cc3)o2)cc(OC)c1O | 4.3
N#Cc1c(N2CCN(C(=O)c3ccco3)CC2)nc(-c2ccccc2)c2c1CCCC2 | -71.4
O=C(Cn1ncc(Cl)c(Cl)c1=O)c1ccc(Cl)cc1 | 8.3
CCn1c(=O)cc(OCC(=O)NCc2ccc(C)o2)c2ccccc21 | 100.0*
Cc1c(C)c(C)c(S(=O)(=O)N2CCNCC2)c(C)c1C | 6.7
CC(=O)Nc1ccc(-n2cnnn2)cc1 | 512.5*
Cc1ccc2nc(N/C(N)=N/S(=O)(=O)c3ccc([N+](=O)[O-])cc3)nc(C)c2c1 | -3.7
Cc1cccc(C(=O)Nc2nccs2)c1[N+](=O)[O-] | -3.7
CCOc1ccc(N2C(=O)C3C(c4ccccc4F)NN(C(=O)c4ccc(C)cc4)C3C2=O)cc1 (stereo unspecified) | 242.9
Cc1ccc(C)c(NC(=S)NCc2cccn2C)c1 | -9.4
Cc1c(N)cc[n+](CC(=O)c2ccccc2)c1C | 0.0
O=C(CN1CCC(n2cnc3cc(F)ccc32)CC1)Nc1ccccc1Br | -6.7
COc1ccc(N=C2SC(C(=O)Nc3ccc(OC)cc3)CC(=O)N2CCN2CCOCC2)cc1 (stereo unspecified) | 0.0
CCc1ccc(NC(=S)NCC2CCCN2CC)cc1 (stereo unspecified) | 5.9
COC(C(=O)NC(C(C)C)C(C)C)c1ccccc1 (stereo unspecified) | 0.0
Cc1c(C(=O)/C=C/c2cccs2)oc2ccc(F)cc12 | 3.3
CCCn1c(SCC(=O)Nc2ccc(C(=O)Nc3ccccc3OC)cc2)n[nH]c1=O | 6.7
CCOC(=O)/C(C#N)=C\c1cccnc1 | 7.1
CCCNc1nc(N)nc(-c2cc(Cl)ccc2OC)n1 | 0.0
O=C(CCn1cnc2ccccc2c1=O)Nc1nc2c(s1)CCCC2 | 510.0*
COc1ccc(/C=C2/C(=O)N(c3nc4ccccc4s3)N=C2CSc2ccc(Cl)cc2)cc1 | -7.1
O=C(NCC1CCCO1)C(=O)NCC(c1ccco1)N1CCN(c2ccccc2)CC1 (stereo unspecified) | -3.4
SMILES | Insulin prom act
CC(C)(C)NC(=O)C(c1ccccn1)N(C(=O)C1CSC(=O)C1)c1ccccc1F (stereo unspecified) | 0.0
CC(C)Oc1ccc(/C(O)=C2/C(=O)C(=O)N(CCN3CCOCC3)C2c2ccccc2)cc1 (stereo unspecified) | 2.9
O=C(CSc1nnc(-c2ccc(Cl)cc2)n1Cc1ccco1)NCc1ccc2c(c1)OCO2 | 80.0*
Cc1cccc(-c2nc(CN3CCCC(C(=O)NC4CCCCCC4)C3)c(C)o2)c1 (stereo unspecified) | 171.4*
Cc1cc(C(F)(F)F)nc(SCC(=O)NC2CC3CCC2C3)n1 (stereo unspecified) | 431.4*
CCOC(=O)C1C(=O)CC(O)(c2ccccc2)CC1c1ccccc1 (stereo unspecified) | 142.9*
CCOc1cc(CNc2ccc3c(c2)CCC3)ccc1OC | -6.5
O=C(CSc1nnc(C2CC2)n1-c1ccccc1)NCCc1ccccc1 | -7.2
COC(=O)c1ccc(COC(=O)CCC(=O)c2cccs2)cc1 | 0.0
Fc1ccc(C2c3[nH]c4ccccc4c3CCN2Cc2cccn2-c2ncccn2)cc1 (stereo unspecified) | -7.1
CCC(=O)N1C(=O)C2(Nc3ccccc3N2)c2ccccc21 | 8.1
CCCCN1C(=O)C(=O)N(c2ccccc2)C1=S | -9.4
CC(C)Cn1c(N)c(C(=O)COC(=O)C2CC(=O)N(Cc3ccccc3Cl)C2)c(=O)n(C)c1=O (stereo unspecified) | 5.9
CC1CC(C)CN(S(=O)(=O)c2ccc(NC(=O)C3COc4ccccc4O3)cc2)C1 (stereo unspecified) | 925.0*
CN1CCN(NS(=O)(=O)c2cccs2)CC1 | 2.6
COCCNC(=O)CN(C(=O)c1ccc(N2CCCC2)nc1)c1ccccc1 | 772.7*
CCOc1ccccc1N(CC(=O)Nc1ccc(S(=O)(=O)N2CCOCC2)cc1)S(=O)(=O)c1ccc(Cl)cc1 | 6.9
CN(C1CCCCC1)S(=O)(=O)c1ccc(C(=O)N2CCN(c3nc4ccccc4s3)CC2)cc1 | 6.7
Cc1cc(C(F)F)n2ncc(C(=O)N3CCCCC3)c2n1 | 246.7
N#CCCN(C(=O)COC(=O)c1ccc(CNS(=O)(=O)c2ccc(F)c(Cl)c2)cc1)c1ccc(F)cc1 | -8.3
NC(=O)C1(N2CCCCC2)CCN(C(=O)c2cccn3c(=O)c4cc(Cl)ccc4nc23)CC1 | 150.0*
COc1cc(S(=O)(=O)N2CCN(C(=O)c3ccccc3)CC2)c(OC)cc1Br | -7.7
O=C(COC(=O)COc1ccccc1)NCc1ccccc1 | 0.0
COc1ccc(-c2nnn(CC(=O)NCc3ccccc3)n2)cc1OC | 276.9
Cc1cccc(-n2c(SCc3ccc([N+](=O)[O-])cc3)nnc2-c2c[nH]c3ccccc23)c1 | 5.9
O=C(CSc1ncnc2c1cnn2CCO)Nc1cccc(C(F)(F)F)c1 | -8.3
CCN1CCCC1CNCc1cccc(OC)c1OCc1ccccc1F (stereo unspecified) | 0.0
COCCNC(=O)CSc1nc2cc(OC)c(OC)cc2c(=O)n1CCc1ccc(S(N)(=O)=O)cc1 | 0.0
CCC(C)NS(=O)(=O)c1ccc(OCC(=O)NCc2cccnc2)cc1 (stereo unspecified) | -5.7
Cc1cccc(N2CCN(C(=O)CN3C(=O)C4CC=CCC4C3=O)CC2)c1C (stereo unspecified) | 0.0

Screening data deposited in PubChem by Columbia University Molecular Screening Center.
